How the values were obtained:
[1] = Tolerability in xenograft-bearing mice; assay type: in vivo
[2] = tested on: ALL-4 ALL B-precursor xenograft; test: PPTP in vivo xenograft testing, ALL-4; design: species or system mice
[3] = tested on: Rh30 ALV rhabdomyosarcoma xenograft; test: PPTP in vivo xenograft testing, Rh30; design: species or system mice
[4] = tested on: NALM-6 cell line; test: DIMSCAN in vitro cytotoxicity testing, NALM-6; assay type: cell-based
In short: (§1)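 Test compound incubated with cells of a 24-line pediatric cancer panel for 96 h at 0.1 nM to 1 μM, then assessed by DIMSCAN. Relative IC50 (rIC50) derived per line. Panel comparison value is the panel rIC50 divided by the rIC50 of each cell line.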

[5] = tested on: NB-1691 neuroblastoma xenograft; test: PPTP in vivo xenograft testing, NB-1691; design: species or system mice
[6] = tested on: Rh18 EMB rhabdomyosarcoma xenograft; test: PPTP in vivo xenograft testing, Rh18; design: species or system mice
[7] = tested on: RS4;11 cell line; test: DIMSCAN in vitro cytotoxicity testing, RS4; assay type: cell-based
In short: as §1

[8] = tested on: BT-12 cell line; test: DIMSCAN in vitro cytotoxicity testing, BT-12; assay type: cell-based
In short: as §1

[9] = tested on: NB-1643 neuroblastoma xenograft; test: PPTP in vivo xenograft testing, NB-1643; design: species or system mice
[10] = tested on: TC-71 Ewing xenograft; test: PPTP in vivo xenograft testing, TC-71; design: species or system mice
[11] = tested on: BT-29 rhabdoid xenograft; test: PPTP in vivo xenograft testing, BT-29; design: species or system mice
[12] = tested on: SJ-GBM2 cell line; test: DIMSCAN in vitro cytotoxicity testing, SJ-GBM2; assay type: cell-based
In short: as §1

[13] = tested on: KT-13 Wilms xenograft; test: PPTP in vivo xenograft testing, KT-13; design: species or system mice
[14] = tested on: Rh28 ALV rhabdomyosarcoma xenograft; test: PPTP in vivo xenograft testing, Rh28; design: species or system mice
[15] = tested on: ALL-8 ALL T-cell xenograft; test: PPTP in vivo xenograft testing, ALL-8; design: species or system mice
[16] = tested on: ALL-2 ALL B-precursor xenograft; test: PPTP in vivo xenograft testing, ALL-2; design: species or system mice
[17] = tested on: EW8 Ewing xenograft; test: PPTP in vivo xenograft testing, EW8; design: species or system mice
[18] = tested on: MOLT-4 cell line; test: DIMSCAN in vitro cytotoxicity testing, MOLT-4; assay type: cell-based
In short: as §1

[19] = tested on: EW5 Ewing xenograft; test: PPTP in vivo xenograft testing, EW5; design: species or system mice
[20] = tested on: COG-LL-317 cell line; test: DIMSCAN in vitro cytotoxicity testing, COG-LL-317; assay type: cell-based
In short: as §1

[21] = tested on: Rh18 cell line; test: DIMSCAN in vitro cytotoxicity testing, Rh18; assay type: cell-based
In short: as §1

[22] = tested on: RD cell line; test: DIMSCAN in vitro cytotoxicity testing, RD; assay type: cell-based
In short: as §1

[23] = tested on: Rh41 ALV rhabdomyosarcoma xenograft; test: PPTP in vivo xenograft testing, Rh41; design: species or system mice
[24] = 1.5 mg/kg IP Q4Dx3 repeated at Day 21
[25] = 1 mg/kg IP Q4Dx3 repeated at Day 21
[26] = NB-1643, 1 mg/kg IP Q4Dx3 repeated at Day 21

## C=C1C[C@@H]2CC[C@@]34C[C@H]5O[C@H]6[C@@H](O3)[C@H]3O[C@H](CC[C@@H]3O[C@H]6[C@H]5O4)CC(=O)C[C@@H]3[C@@H](OC)[C@@H](C[C@H](O)CN)O[C@H]3C[C@H]3O[C@@H](CC[C@@H]1O2)C[C@@H](C)C3=C [Eribulin]
[1]; 6 of 409 treated mice, control 1 of 401
  toxicity rate in the treated groups: 1.5%
[1]; NOD-SCID, mouse, in vivo, ip
  MTD at 6 weeks: 1.5 mg/kg
[2]; 1.5 mg/kg IP
  EFS activity: High (High activity requires: (a) an EFS T/C >2; (b) a significant difference in EFS distributions, and (c) a net reduction in median tumor volume for animals in the treated group at the end of treatment as compared to at treatment initiation)
  Response activity: High (A high level of activity is indicated by a score of 6 or more)
[2]; [24]
  EFS T/C: >4.3
[2]; CD45%, 1.5 mg/kg IP
  Median final RTV (CD45%): 0.0%
[3]; 1 mg/kg IP
  EFS activity: High (High activity requires: (a) an EFS T/C >2; (b) a significant difference in EFS distributions, and (c) a net reduction in median tumor volume for animals in the treated group at the end of treatment as compared to at treatment initiation)
  Response activity: High (A high level of activity is indicated by a score of 6 or more)
  T/C volume activity: High (High activity = T/C ≤0.15)
[3]; [25]
  EFS T/C: >3.8
  Median final RTV (CD45%): 0.0
[3]; 1 mg/kg IP, Day 21 or earlier
  Tumor volume T/C: 0.06
[4]; Homo sapiens, NALM-6, 96 h, read-out: rIC50
  IC50: 0.59 nM
[4]; NALM-6
  Panel rIC50/Line rIC50: 0.46
  Relative in/out%: −99%
  Ymin % (observed): 0.03%
[5]; 1 mg/kg IP
  EFS activity: Low (Low activity = EFS T/C <2)
  Response activity: Low (low activity by a score of <2)
  T/C volume activity: Low (Low activity = T/C >0.45)
[5]; [25]
  EFS T/C: 1.1
  Median final RTV (CD45%): >4
  Time to event: 7.9
[5]; 1 mg/kg IP, Day 21 or earlier
  Tumor volume T/C: 0.80
[6]; 1 mg/kg IP
  EFS activity: Int (Intermediate activity = criteria (a) and (b) above, but not having a net reduction in median tumor volume for treated animals at the end of the study)
  Response activity: Int (intermediate activity by a score of ≥2 but <6)
  T/C volume activity: Low (Low activity = T/C >0.45)
[6]; [25]
  EFS T/C: >3.2
  Median final RTV (CD45%): 1.8
[6]; 1 mg/kg IP, Day 21 or earlier
  Tumor volume T/C: 0.76
[7]; Homo sapiens, RS4-11, 96 h, read-out: rIC50
  IC50: < 0.1 nM
[7]; RS4;11
  Panel rIC50/Line rIC50: >2.74
  Relative in/out%: −99%
  Ymin % (observed): 0.22%
[8]; BT-12
  Panel rIC50/Line rIC50: 1.83
  Relative in/out%: −74%
  Ymin % (observed): 2.12%
[8]; Homo sapiens, BT-12, 96 h, read-out: rIC50
  IC50: 0.15 nM
[9]; NB-1643, 1 mg/kg IP
  EFS activity: High (High activity requires: (a) an EFS T/C >2; (b) a significant difference in EFS distributions, and (c) a net reduction in median tumor volume for animals in the treated group at the end of treatment as compared to at treatment initiation)
  Response activity: High (A high level of activity is indicated by a score of 6 or more)
  T/C volume activity: High (High activity = T/C ≤0.15)
[9]; [26]
  EFS T/C: >4.7
  Median final RTV (CD45%): 0.6
[9]; NB-1643, 1 mg/kg IP, Day 21 or earlier
  Tumor volume T/C: 0.01
[9]; NB-1643 neuroblastoma xenograft
  objective response: achieved an objective response
[10]; 1 mg/kg IP
  Response activity: High (A high level of activity is indicated by a score of 6 or more)
  T/C volume activity: Int (Intermediate activity = T/C ≤0.45 but >0.15)
[10]; [25]
  EFS T/C: >1.5
  Median final RTV (CD45%): 2.3
[10]; 1 mg/kg IP, Day 21 or earlier
  Tumor volume T/C: 0.19
[11]; 1 mg/kg IP
  Response activity: Int (intermediate activity by a score of ≥2 but <6)
  T/C volume activity: Low (Low activity = T/C >0.45)
[11]; [25]
  EFS T/C: >1.6
  Median final RTV (CD45%): >4
[11]; 1 mg/kg IP, Day 21 or earlier
  Tumor volume T/C: 0.65
[12]; 96 h, read-out: rIC50
  IC50: 0.51 nM
[12]; SJ-GBM2
  Panel rIC50/Line rIC50: 0.53
  Relative in/out%: −95%
  Ymin % (observed): 0.46%
[13]; 1 mg/kg IP
  EFS activity: Int (Intermediate activity = criteria (a) and (b) above, but not having a net reduction in median tumor volume for treated animals at the end of the study)
  Response activity: High (A high level of activity is indicated by a score of 6 or more)
  T/C volume activity: High (High activity = T/C ≤0.15)
[13]; [25]
  EFS T/C: >3.3
  Median final RTV (CD45%): 1.1
[13]; 1 mg/kg IP, Day 21 or earlier
  Tumor volume T/C: 0.15
[14]; 1 mg/kg IP
  EFS activity: High (High activity requires: (a) an EFS T/C >2; (b) a significant difference in EFS distributions, and (c) a net reduction in median tumor volume for animals in the treated group at the end of treatment as compared to at treatment initiation)
  Response activity: High (A high level of activity is indicated by a score of 6 or more)
  T/C volume activity: Int (Intermediate activity = T/C ≤0.45 but >0.15)
[14]; [25]
  EFS T/C: >2.4
  Median final RTV (CD45%): 0.0
[14]; 1 mg/kg IP, Day 21 or earlier
  Tumor volume T/C: 0.29
[15]; 1.5 mg/kg IP
  EFS activity: High (High activity requires: (a) an EFS T/C >2; (b) a significant difference in EFS distributions, and (c) a net reduction in median tumor volume for animals in the treated group at the end of treatment as compared to at treatment initiation)
  Response activity: High (A high level of activity is indicated by a score of 6 or more)
[15]; [24]
  EFS T/C: >7.9
[15]; CD45%, 1.5 mg/kg IP
  Median final RTV (CD45%): 0.0%
[16]; 1.5 mg/kg IP
  EFS activity: High (High activity requires: (a) an EFS T/C >2; (b) a significant difference in EFS distributions, and (c) a net reduction in median tumor volume for animals in the treated group at the end of treatment as compared to at treatment initiation)
  Response activity: High (A high level of activity is indicated by a score of 6 or more)
[16]; [24]
  EFS T/C: >2.8
[16]; CD45%, 1.5 mg/kg IP
  Median final RTV (CD45%): 0.0%
[17]; 1 mg/kg IP
  EFS activity: High (High activity requires: (a) an EFS T/C >2; (b) a significant difference in EFS distributions, and (c) a net reduction in median tumor volume for animals in the treated group at the end of treatment as compared to at treatment initiation)
  Response activity: High (A high level of activity is indicated by a score of 6 or more)
  T/C volume activity: High (High activity = T/C ≤0.15)
[17]; [25]
  EFS T/C: >3.1
  Median final RTV (CD45%): 0.0
[17]; 1 mg/kg IP, Day 21 or earlier
  Tumor volume T/C: 0.00
[18]; Homo sapiens, MOLT-4, 96 h, read-out: rIC50
  IC50: < 0.1 nM
[18]; MOLT-4
  Panel rIC50/Line rIC50: >2.74
  Relative in/out%: −99%
  Ymin % (observed): 0.05%
[19]; 1 mg/kg IP
  EFS activity: Int (Intermediate activity = criteria (a) and (b) above, but not having a net reduction in median tumor volume for treated animals at the end of the study)
  Response activity: Int (intermediate activity by a score of ≥2 but <6)
  T/C volume activity: High (High activity = T/C ≤0.15)
[19]; [25]
  EFS T/C: 3.3
  Median final RTV (CD45%): >4
  Time to event: 41.3
[19]; 1 mg/kg IP, Day 21 or earlier
  Tumor volume T/C: 0.13
[20]; 96 h, read-out: rIC50
  IC50: < 0.1 nM
[20]; COG-LL-317
  Panel rIC50/Line rIC50: >2.74
  Relative in/out%: −99%
  Ymin % (observed): 0.03%
[21]; Homo sapiens, Rh18, 96 h, read-out: rIC50
  IC50: 0.83 nM
[21]; Rh18
  Panel rIC50/Line rIC50: 0.33
  Relative in/out%: −53%
  Ymin % (observed): 20.92%
[22]
  Panel rIC50/Line rIC50: 1.92
  Relative in/out%: −18%
  Ymin % (observed): 4.49%
[22]; Homo sapiens, 96 h, read-out: rIC50
  IC50: 0.14 nM
[23]; 1 mg/kg IP
  EFS activity: High (High activity requires: (a) an EFS T/C >2; (b) a significant difference in EFS distributions, and (c) a net reduction in median tumor volume for animals in the treated group at the end of treatment as compared to at treatment initiation)
  Response activity: High (A high level of activity is indicated by a score of 6 or more)
  T/C volume activity: High (High activity = T/C ≤0.15)
[23]; [25]
  EFS T/C: >3.0
  Median final RTV (CD45%): 0.0
[23]; 1 mg/kg IP, Day 21 or earlier
  Tumor volume T/C: 0.07
